The values that follow come from ChEMBL document CHEMBL1149458, “Synthesis and pharmacological evaluation of second-generation phosphatidic acid derivatives as lysophosphatidic acid receptor ligands” (Bioorg Med Chem Lett, 2006).

The subject of assay [1] is RH7777 (Rattus norvegicus). Kind of assay: Ability to evoke intracellular calciums transient in wild-type RH7777 cells. For orientation: A change in cytosolic calcium serves as a functional read-out for many receptors and channels.
The target in assay [2] is Lysophosphatidic acid receptor 1 (Homo sapiens, UniProt Q92633). As to the kind of experiment: Activity at LPA1 receptor transfected RH7777 cells. The class given is cell-based. In a few lines:
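RH7777 cells, which lack endogenous LPA GPCR, were stably transfected with LPA1. Intracellular Ca2+ transients were recorded after applying increasing concentrations of compound to build dose–response relationships, with LPA 18:1 as the reference agonist.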

Assay [3] deals with T1, Lysophosphatidic acid receptor 3 (Homo sapiens) (UniProt Q9UBY5).
T1 sequence (whole entry): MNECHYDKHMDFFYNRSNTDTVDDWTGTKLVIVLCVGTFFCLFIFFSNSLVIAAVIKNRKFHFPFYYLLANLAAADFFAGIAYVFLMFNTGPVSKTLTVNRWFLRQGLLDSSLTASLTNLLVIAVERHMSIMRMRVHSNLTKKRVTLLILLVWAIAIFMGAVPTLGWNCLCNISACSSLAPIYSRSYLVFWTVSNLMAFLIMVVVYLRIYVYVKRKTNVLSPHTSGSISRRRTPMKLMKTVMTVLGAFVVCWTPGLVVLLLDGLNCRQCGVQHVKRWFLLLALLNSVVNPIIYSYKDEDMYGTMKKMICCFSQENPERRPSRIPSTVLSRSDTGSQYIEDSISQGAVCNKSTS
Kind of assay: Activity at LPA3 receptor transfected RH7777 cells. The class given is cell-based. In a few lines:
(§1)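 RH7777 cells, which lack LPA GPCR, stably transfected with the single receptor (LPA2 or LPA3). Intracellular Ca2+ transients recorded after applying increasing compound concentrations, benchmarked against LPA 18:1, to assess agonist and antagonist activity.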

The target of assay [4] is T2, Peroxisome proliferator-activated receptor gamma (Homo sapiens) (UniProt P37231).
T2 sequence (whole entry): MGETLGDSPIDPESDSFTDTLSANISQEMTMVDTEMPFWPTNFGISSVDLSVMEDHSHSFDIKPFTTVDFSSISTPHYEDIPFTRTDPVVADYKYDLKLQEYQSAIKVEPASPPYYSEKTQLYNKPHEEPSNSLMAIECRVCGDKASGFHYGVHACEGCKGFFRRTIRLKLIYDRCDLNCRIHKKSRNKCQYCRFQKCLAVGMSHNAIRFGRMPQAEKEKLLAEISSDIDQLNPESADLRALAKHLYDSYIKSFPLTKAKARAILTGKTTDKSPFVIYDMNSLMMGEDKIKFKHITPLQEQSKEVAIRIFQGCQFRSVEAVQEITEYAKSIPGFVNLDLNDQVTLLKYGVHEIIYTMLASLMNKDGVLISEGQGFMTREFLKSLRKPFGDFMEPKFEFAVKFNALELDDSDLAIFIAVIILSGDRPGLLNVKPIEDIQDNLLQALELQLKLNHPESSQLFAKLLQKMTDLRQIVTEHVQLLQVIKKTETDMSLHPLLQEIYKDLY
As to the kind of experiment: Activation of PPARgamma in CV1 cells transfected with PPARgamma and luciferase reporter gene. It is filed as functional, cell-based. The following applies: CV-1. In a few lines: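 CV1 cells transfected with PPARγ and a PPRE-Acox-Rluc reporter, treated 20 h with vehicle or 10 µM compound in DMSO. Luciferase and β-galactosidase activities measured in cell lysate (mean ± SEM, n = 4). Rosiglitazone used as reference agonist; significance versus vehicle control.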

The target of another assay is Autotaxin (Homo sapiens, UniProt Q13822). Kind of assay: Inhibition of recombinant ATX from transfected HEK293 cells. It is filed as cell-based. The following applies: for inhibition: concentration not given here. In a few lines: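 Recombinant ATX in conditioned medium from transiently transfected HEK293 cells, assayed by hydrolysis of the substrate bis(para-nitrophenyl) phosphate.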

In assay [5] the target is Lysophosphatidic acid receptor 2 (Homo sapiens) (UniProt Q9HBW0). Kind of assay: Activity at LPA2 receptor transfected RH7777 cells. It is filed as cell-based. In short, it runs like this: as §1
Sequence of Lysophosphatidic acid receptor 2 (Homo sapiens) (Q9HBW0 whole entry): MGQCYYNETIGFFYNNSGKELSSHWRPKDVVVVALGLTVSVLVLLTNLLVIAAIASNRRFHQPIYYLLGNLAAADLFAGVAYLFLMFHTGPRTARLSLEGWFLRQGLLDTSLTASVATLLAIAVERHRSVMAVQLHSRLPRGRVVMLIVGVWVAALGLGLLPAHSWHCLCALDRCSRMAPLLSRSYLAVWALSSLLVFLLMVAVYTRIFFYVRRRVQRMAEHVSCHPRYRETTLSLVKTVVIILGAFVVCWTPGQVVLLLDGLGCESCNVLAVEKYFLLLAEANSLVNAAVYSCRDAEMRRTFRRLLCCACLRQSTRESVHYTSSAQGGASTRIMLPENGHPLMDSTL

pIC50, pKi: −log10 of the molar value. Active and inactive are the calls of the source. No cut-off for these calls is given here.

Sequence of Lysophosphatidic acid receptor 1 (Q92633 whole entry): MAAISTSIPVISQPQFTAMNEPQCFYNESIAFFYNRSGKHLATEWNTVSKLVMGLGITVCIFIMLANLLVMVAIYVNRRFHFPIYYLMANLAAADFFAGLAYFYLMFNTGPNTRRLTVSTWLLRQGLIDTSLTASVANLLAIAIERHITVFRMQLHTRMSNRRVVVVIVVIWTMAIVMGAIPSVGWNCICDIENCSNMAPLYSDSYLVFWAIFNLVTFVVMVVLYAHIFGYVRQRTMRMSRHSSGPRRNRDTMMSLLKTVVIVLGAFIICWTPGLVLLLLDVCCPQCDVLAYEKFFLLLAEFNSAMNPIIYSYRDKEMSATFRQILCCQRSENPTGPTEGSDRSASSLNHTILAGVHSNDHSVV

The term Emax denotes the size of the effect at its maximum, as opposed to the concentration needed. `CCCCCCCCOC[C@H](COP(=O)(O)O)OCCCCCCCC`: in assay [1], the result was inactive. The results for the Emax in assay [2] and in assay [3] were 57% and 109%, respectively. In assay [4], the result was Active.

As for `CCCCCCCCOC[C@@H](COP(=O)(O)O)OCCCCCCCC`, in assay [1], the result was inactive. Besides, the outcome in assay [4] was Active.

Regarding `CCCCCCCCNC(=O)[C@H](COP(O)(O)=S)NC(=O)CCCCCCC`, the outcome in assay [4] was inactive.

For `CCCCCCCCOC[C@@H](COP(O)(O)=S)OCCCCCCCC`, the result in assay [1] was inactive. The outcome in assay [4] was Active.

On to `CCCCCCCCNC(=O)[C@@H](COP(=O)(O)O)NC(=O)CCCCCCC`, for which the result in assay [4] was inactive.

The pIC50 is the negative decadic logarithm of the IC50, by convention in mol/L. By pKi is commonly meant the Ki on a negative log10 scale, so that one unit is a factor of ten. A lower pKi goes with a high Ki. By inhibition is commonly meant how much of the control response was suppressed. In assay [2], `CCCCCCCC(=O)OC[C@H](COP(=O)(O)O)OC(=O)CCCCCCC` gave a pIC50 of 6.16 and a pKi of 6.39. For the same molecule, at Autotaxin, the pIC50 was 5.78 and the inhibition is 49.9%.

As for `CCCCCCCCNC(=O)[C@@H](COP(O)(O)=S)NC(=O)CCCCCCC`, the outcome in assay [4] was inactive.

For `CCCCCCCCOC[C@H](COP(O)(O)=S)OCCCCCCCC`, the result in assay [1] was inactive. Moreover, the Emax was determined as 30% in assay [2], 27% in assay [5] and 109% in assay [3]. Besides, in assay [4], the result was Active.

On to `CCCCCCCC(=O)OC[C@@H](COP(=O)(O)O)OC(=O)CCCCCCC`, for which the result in assay [4] was inactive.

On to `CCCCCCCC(=O)OC[C@@H](COP(O)(O)=S)OC(=O)CCCCCCC`, for which the Emax in assay [5] came to 17%. The Emax in assay [3] came out at 30%. At Autotaxin, the pIC50 was 6.14 and the inhibition is 52.3%. The result in assay [4] was inactive.

In the case of `CCCCCCCC(=O)OC[C@H](COP(O)(O)=S)OC(=O)CCCCCCC`, in assay [5], the Emax stood at 58%. At Autotaxin, the pIC50 is 6.22 and the inhibition was determined as 72.5%. In addition, the outcome in assay [4] was inactive.
